Tests used:
[1] = molecular target: T1, Broad substrate specificity ATP-binding cassette transporter ABCG2 (Homo sapiens, UniProt Q9UNQ0); experiment: Inhibition of recombinant human GFP-fused ABCG2 expressed in MDCK2 cells assessed as reduction in Hoechst 33342 efflux preincubated for 30 mins followed by Hoechst 33342 addition measured immediately at 60 sec time interval for 120 mins by fluorescence assay; format: cell-based
T1 sequence (Q9UNQ0 whole entry): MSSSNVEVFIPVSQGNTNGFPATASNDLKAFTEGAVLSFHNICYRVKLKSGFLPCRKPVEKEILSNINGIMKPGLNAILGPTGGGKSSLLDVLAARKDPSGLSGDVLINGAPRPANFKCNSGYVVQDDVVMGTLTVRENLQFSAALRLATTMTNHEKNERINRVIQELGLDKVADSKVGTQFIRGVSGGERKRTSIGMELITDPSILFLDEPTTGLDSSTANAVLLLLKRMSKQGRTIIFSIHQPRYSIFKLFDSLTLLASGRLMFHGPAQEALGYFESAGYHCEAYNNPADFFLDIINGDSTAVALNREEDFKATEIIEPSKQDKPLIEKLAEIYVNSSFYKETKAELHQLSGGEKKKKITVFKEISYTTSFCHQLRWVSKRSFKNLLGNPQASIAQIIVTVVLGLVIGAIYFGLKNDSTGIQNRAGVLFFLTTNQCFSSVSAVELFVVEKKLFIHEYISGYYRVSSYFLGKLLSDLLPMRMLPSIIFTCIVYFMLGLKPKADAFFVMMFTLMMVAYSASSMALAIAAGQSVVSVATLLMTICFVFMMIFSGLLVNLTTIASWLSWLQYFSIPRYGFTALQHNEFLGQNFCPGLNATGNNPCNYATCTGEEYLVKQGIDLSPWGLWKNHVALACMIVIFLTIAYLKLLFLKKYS
Summary of the method: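 Hoechst 33342 accumulation assay: the dye is an ABCG2 substrate whose fluorescence rises when bound to DNA or embedded in membrane. Intracellular accumulation serves as the read-out of transporter inhibition.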

ABCG2 [2] = molecular target: T2, ABCG2 (Homo sapiens, UniProt Q9UNQ0); experiment: Inhibition of recombinant human GFP-fused ABCG2 expressed in MDCK2 cells assessed as reduction in Hoechst 33342 efflux at […] preincubated for 30 mins followed by Hoechst 33342 addition measured immediately at 60 sec time interval for 120 mins by fluorescence assay relative to Ko143; format: cell-based; details: MDCK2 cells expressing recombinant GFP-fused human ABCG2, probe Hoechst 33342, read-out: Imax
T2 sequence (Q9UNQ0 whole entry): T1 sequence (Q9UNQ0 whole entry)

ABCG2 [3] = molecular target: T2, ABCG2; experiment: Activation of ABCG2 (unknown origin) ATPase activity expressed in baculovirus infected high five cell membranes assessed as protein Vmax by ascorbic acid/ammonia molybdate reaction-based colorimetric analysis relative to basal control; details: read-out: Vmax
Summary of the method: (§1)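 Colorimetric ATPase assay of ABCG2 membranes; activity expressed relative to control. Where data were biphasic, a combined increasing plus decreasing logistic equation with the Hill coefficient fixed at one was fitted, giving an activating and an inactivating K.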

[4] = molecular target: T1, Broad substrate specificity ATP-binding cassette transporter ABCG2; experiment: Activation of ABCG2 (unknown origin) ATPase activity expressed in baculovirus infected high five cell membranes by ascorbic acid/ammonia molybdate reaction-based colorimetric analysis; summary of the method: as §1
[5] = Therapeutic index, ratio of GI50 for ABCG2 over-expressing MDCK2 cells to IC50 for recombinant human GFP-fused ABCG2 expressed in MDCK2 cells; format: cell-based
[6] = Cytotoxicity against MDCK2 cells assessed as cell growth inhibition after 72 hrs by MTT assay; format: cell-based, Canis lupus familiaris, MDCK-II; details: dog
[7] = Cytotoxicity against ABCG2 over-expressing MDCK2 cells assessed as cell growth inhibition after 72 hrs by MTT assay; format: ADME, cell-based, Canis lupus familiaris, MDCK-II; details: dog
[8] = molecular target: ATP-dependent translocase ABCB1 (Homo sapiens, UniProt P08183); experiment: Inhibition of ABCB1 in human A2780adr cells assessed as reduction in calcein AM levels preincubated for 30 mins followed by calcein AM addition measured immediately at 60 sec time interval for 60 mins by fluorescence assay; format: cell-based
Summary of the method: (§2)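 Calcein AM assay in A2780adr cells (ABCB1 overexpressing) and H69AR cells (ABCC1 overexpressing). Compounds were screened at 10 µM, with inhibition relative to cyclosporine A as the total-inhibition control.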

ABCB1 = ABCB1 (Homo sapiens, UniProt P08183); experiment: Inhibition of ABCB1 in human A2780adr cells assessed as reduction in calcein AM levels at 10 uM preincubated for 30 mins followed by calcein AM addition measured immediately at 60 sec time interval for 60 mins by fluorescence assay relative to Cyclosporine A; format: cell-based; details: probe calcein AM; summary of the method: as §2
MDCK-II = experiment: Cytotoxicity against ABCG2 over-expressing MDCK2 cells assessed as effect on cell proliferation at low concentration after 72 hrs in absence of DMSO and presence of 1% methanol by MTT assay; format: ADME, cell-based, Canis lupus familiaris; details: dog
Summary of the method: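 Modified MTT viability assay in ABCG2-overexpressing MDCK II cells, run without DMSO and with a constant 1% methanol.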

ABCB1, sequence (P08183 whole entry): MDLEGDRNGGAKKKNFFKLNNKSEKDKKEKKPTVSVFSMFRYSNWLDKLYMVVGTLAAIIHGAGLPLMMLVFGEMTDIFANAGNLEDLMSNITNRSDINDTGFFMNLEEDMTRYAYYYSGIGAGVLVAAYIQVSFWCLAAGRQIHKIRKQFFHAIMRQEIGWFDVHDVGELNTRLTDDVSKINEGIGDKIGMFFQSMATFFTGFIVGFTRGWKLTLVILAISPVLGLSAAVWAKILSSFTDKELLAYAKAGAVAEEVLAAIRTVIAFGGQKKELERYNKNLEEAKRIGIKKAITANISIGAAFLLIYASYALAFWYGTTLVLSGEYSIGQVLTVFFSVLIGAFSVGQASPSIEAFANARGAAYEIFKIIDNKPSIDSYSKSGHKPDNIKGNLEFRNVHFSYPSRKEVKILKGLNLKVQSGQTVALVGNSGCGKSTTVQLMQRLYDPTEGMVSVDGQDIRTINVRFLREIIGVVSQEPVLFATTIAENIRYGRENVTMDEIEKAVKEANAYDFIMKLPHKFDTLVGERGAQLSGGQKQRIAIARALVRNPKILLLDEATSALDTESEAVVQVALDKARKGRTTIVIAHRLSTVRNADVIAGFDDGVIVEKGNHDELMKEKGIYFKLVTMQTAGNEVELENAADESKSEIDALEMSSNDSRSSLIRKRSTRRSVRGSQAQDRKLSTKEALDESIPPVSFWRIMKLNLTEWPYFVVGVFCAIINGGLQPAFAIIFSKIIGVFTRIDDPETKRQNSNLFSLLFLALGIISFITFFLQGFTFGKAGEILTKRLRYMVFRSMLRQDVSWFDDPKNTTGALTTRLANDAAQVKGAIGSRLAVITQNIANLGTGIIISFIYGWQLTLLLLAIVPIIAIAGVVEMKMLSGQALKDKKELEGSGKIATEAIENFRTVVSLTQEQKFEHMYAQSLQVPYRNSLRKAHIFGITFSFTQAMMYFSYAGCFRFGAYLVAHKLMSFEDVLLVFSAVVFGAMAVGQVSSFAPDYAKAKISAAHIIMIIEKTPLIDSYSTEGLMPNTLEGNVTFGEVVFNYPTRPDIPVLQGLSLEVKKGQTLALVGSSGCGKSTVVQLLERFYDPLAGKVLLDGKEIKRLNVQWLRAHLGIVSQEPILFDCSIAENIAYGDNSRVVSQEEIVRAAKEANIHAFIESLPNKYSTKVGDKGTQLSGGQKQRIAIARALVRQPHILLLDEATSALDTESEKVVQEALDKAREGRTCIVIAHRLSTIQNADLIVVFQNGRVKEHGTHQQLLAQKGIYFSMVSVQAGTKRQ
ATP-dependent translocase ABCB1, sequence (P08183 whole entry): as above

SMILES | IC50 [1] [nM] | Emax at 2 h (ABCG2 [2]) [%] | Emax (ABCG2 [3]) [%] | EC50 ([4]; read-out: EC50) [nM] | TI [5] | GI50 at 72 h [6] [nM] | GI50 at 72 h [7] [nM] | EC50 [4] | IC50 [8] [nM] | inhibition at 1 h, 10 µM (ABCB1) [%] | Activity (MDCK-II)
COC(=O)c1cccc(Nc2nc(-c3cccnc3)nc3ccccc23)c1 | 362 | 80 to 110 |  |  |  |  |  |  |  |  | 
O=[N+]([O-])c1cccc(Nc2nc(-c3cccnc3)nc3ccccc23)c1 | 105 | 80 to 110 | 154 | 21 | 615 | 64600 | 70800 |  |  |  | 
Fc1cccc(Nc2nc(-c3ccccc3)nc3ccccc23)c1 | 363 | 80 to 110 | 142 | 131 | 49.6 |  | 18000 |  |  |  | 
O=[N+]([O-])c1cc(Nc2nc(-c3cccnc3)nc3ccccc23)ccc1O | 245 | 80 to 110 | 151 | 7 |  |  |  |  |  |  | 
Cc1cc(Nc2ccccc2)nc(-c2ccccc2)n1 | 648 | 80 to 110 | 100 |  | 165 | 136000 | 107000 | Not Active |  |  | 
O=C(O)c1cccc(Nc2nc(-c3ccncc3)nc3ccccc23)c1 | 60000 | 80 to 110 |  |  |  |  |  |  |  |  | 
O=S(=O)(F)c1cccc(Nc2nc(-c3ccncc3)nc3ccccc23)c1 | 1380 | 80 to 110 |  |  |  |  |  |  |  |  | 
N#Cc1ccc(Nc2nc(-c3ccccc3)nc3ccccc23)cc1 | 71.4 | 80 to 110 |  |  |  |  |  |  |  |  | 
O=[N+]([O-])c1cc(Nc2nc(-c3ccccc3)nc3ccccc23)ccc1O | 81.1 | 80 to 110 | 135 | 20 | 647 |  |  |  |  |  | 
N#Cc1cccc(Nc2nc(-c3ccccn3)nc3ccccc23)c1 | 507 | 80 to 110 | 115 | 1530 |  |  |  |  |  |  | 
CC(C)(C)OC(=O)c1cccc(Nc2nc(-c3ccncc3)nc3ccccc23)c1 | 299 | 80 to 110 | 40 | 1540 |  |  |  |  | 334 | > 25 | 
COc1ccc(Nc2cc(C)nc(-c3ccncc3)n2)cc1 | 874 | 80 to 110 | 146 | 85 |  |  |  |  |  |  | 
COc1ccc(Nc2nc(-c3ccccn3)nc3ccccc23)cc1OC | 1060 | 80 to 110 | 152 | 79 |  |  |  |  | 6300 | > 25 | 
COc1ccc(Nc2nc(-c3ccncc3)nc3ccccc23)cc1C(F)(F)F | 146 | 80 to 110 |  |  | 19.7 | 2460 | 2880 |  | 2780 | > 25 | 
OCc1cccc(Nc2nc(-c3cccnc3)nc3ccccc23)c1 | 810 | 80 to 110 |  |  |  |  |  |  |  |  | 
COc1ccc(Nc2nc(-c3ccncc3)nc3ccccc23)cc1OC | 545 | 80 to 110 | 150 | 10 |  |  |  |  | 2080 | > 25 | 
N#Cc1cccc(Nc2nc(-c3ccncc3)nc3ccccc23)c1 | 134 | 80 to 110 | 178 | 16 | 657 | 112000 | 88100 |  |  |  | Non-Toxic
Cc1cc(Nc2ccc(C#N)cc2)nc(-c2ccccc2)n1 | 128 | 80 to 110 | 140 | 2460 | 139 | 28400 | 17800 |  |  |  | 
CN(C)c1cccc(Nc2nc(-c3cccnc3)nc3ccccc23)c1 | 1200 | 80 to 110 |  |  | 8.33 | 14100 | 10000 |  |  |  | 

SMILES | IC50 [1] [nM] | Emax at 2 h (ABCG2 [2]) [%] | Emax (ABCG2 [3]) [%] | EC50 ([4]; read-out: EC50) [nM] | TI [5] | GI50 at 72 h [6] [nM] | GI50 at 72 h [7] [nM] | EC50 [4] | IC50 [8] [nM] | inhibition at 1 h, 10 µM (ABCB1) [%] | Activity (MDCK-II)
COC(=O)c1cccc(Nc2nc(-c3ccncc3)nc3ccccc23)c1 | 405 | 80 to 110 |  |  |  |  |  |  | 6370 | > 25 | 
c1ccc(Nc2nc(-c3ccccc3)nc3ccccc23)cc1 | 882 | 80 to 110 |  |  | 30.1 | 26000 | 26600 |  |  |  | 
COc1cccc(Nc2cc(C)nc(-c3ccncc3)n2)c1 | 271 | 80 to 110 | 144 | 82 |  |  |  |  |  |  | 
Oc1cccc(Nc2nc(-c3ccncc3)nc3ccccc23)c1 | 1070 | 80 to 110 |  |  | 8.62 | 12400 | 9220 |  |  |  | 
Oc1ccc(Nc2nc(-c3ccncc3)nc3ccccc23)cc1 | 4260 | 80 to 110 |  |  | 12.9 | 120000 | 55000 |  |  |  | 
COc1ccc(Nc2nc(-c3cccnc3)nc3ccccc23)cc1OC | 753 | 80 to 110 |  |  |  |  |  |  | 3110 | > 25 | 
OCc1cccc(Nc2nc(-c3ccncc3)nc3ccccc23)c1 | 921 | 80 to 110 |  |  |  |  |  |  |  |  | 
O=[N+]([O-])c1cccc(Nc2nc(-c3ccccn3)nc3ccccc23)c1 | 376 | 80 to 110 | 119 | 676 |  |  |  |  |  |  | 
Fc1cccc(Nc2nc(-c3cccnc3)nc3ccccc23)c1 | 156 | 80 to 110 | 140 | 58 | 300 | 100000 | 46800 |  |  |  | 
Cc1cc(Nc2cccc(C#N)c2)nc(-c2ccncc2)n1 | 132 | 80 to 110 | 133 | 22 | 52.4 | 9330 | 6920 |  |  |  | 
O=[N+]([O-])c1cccc(Nc2nc(-c3ccncc3)nc3ccccc23)c1 | 117 | 80 to 110 | 185 | 4 |  |  |  |  |  |  | 
Oc1ccc(Nc2nc(-c3ccccc3)nc3ccccc23)cc1 | 211 | 80 to 110 |  |  | 69.2 | 22600 | 14600 |  |  |  | 
COc1cccc(Nc2nc(-c3cccnc3)nc3ccccc23)c1 | 1020 | 80 to 110 | 137 | 50 |  |  |  |  | 4780 | > 25 | 
O=C(O)c1ccc(Nc2nc(-c3ccncc3)nc3ccccc23)cc1 | 9640 | 80 to 110 |  |  |  |  |  |  | 3670 | > 25 | 
N#Cc1ccc(Nc2nc(-c3cccnc3)nc3ccccc23)cc1 | 166 | 80 to 110 | 137 | 4 | 241 | 104000 | 79400 |  |  |  | 
COc1cccc(Nc2nc(-c3ccccn3)nc3ccccc23)c1 | 1630 | 80 to 110 |  |  |  |  |  |  | 12700 | > 25 | 
N#Cc1cccc(Nc2nc(-c3ccccc3)nc3ccccc23)c1 |  |  | 145 | 15 | 146 | 14200 | 10400 |  |  |  | 
Cc1cc(Nc2cccc(C#N)c2)nc(-c2ccccc2)n1 | 122 | 80 to 110 | 134 | 2080 |  |  |  |  |  |  | 
